Assay results collected from several papers.
Lines come from different studies, so protocols differ.
Target: Serine/threonine-protein kinase DCLK3 (DCLK3, Homo sapiens, UniProt Q9C098)
One construct used (Q9C098 1-648): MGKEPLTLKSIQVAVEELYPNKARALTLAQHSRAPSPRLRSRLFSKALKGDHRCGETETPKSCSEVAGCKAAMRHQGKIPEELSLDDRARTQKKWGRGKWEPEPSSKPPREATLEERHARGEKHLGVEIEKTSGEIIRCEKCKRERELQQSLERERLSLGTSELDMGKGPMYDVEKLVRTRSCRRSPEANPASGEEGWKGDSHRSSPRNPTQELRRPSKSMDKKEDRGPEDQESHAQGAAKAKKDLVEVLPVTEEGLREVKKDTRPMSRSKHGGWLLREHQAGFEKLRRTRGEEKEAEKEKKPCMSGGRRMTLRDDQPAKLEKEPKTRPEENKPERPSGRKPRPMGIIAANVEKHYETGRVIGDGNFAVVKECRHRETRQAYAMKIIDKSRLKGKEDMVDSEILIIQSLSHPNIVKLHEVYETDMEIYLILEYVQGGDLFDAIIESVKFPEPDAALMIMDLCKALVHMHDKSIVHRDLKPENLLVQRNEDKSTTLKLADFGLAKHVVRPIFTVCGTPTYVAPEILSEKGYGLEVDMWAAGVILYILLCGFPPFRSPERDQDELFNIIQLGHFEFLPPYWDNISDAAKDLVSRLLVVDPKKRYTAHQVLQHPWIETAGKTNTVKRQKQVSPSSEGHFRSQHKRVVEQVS

read-out | action | technique | concentration | measurement | value | SMILES
cell-free assay | inhibitor | – | 20 µM | remaining signal | 24% | Nc1ncnc2occ(-c3ccc(NC(=O)Nc4cc(C(F)(F)F)ccc4F)cc3)c12
enzyme activity | inhibitor | – | 0.1 µM | activity vs control | 110% | Cc1cc(NC(=O)c2cccc3cc(-c4cccc5[nH]nc(N)c45)ccc23)ccc1F
enzyme activity | inhibitor | – | 1 µM | inhibition | -4% | CN1CC(Oc2cnc(C#N)cc2-c2ccn3nc(NC(=O)C4CC4)cc3c2)C1
cell-free assay | – | competition with immobilised ligand | 1 µM | remaining binding | 100% | COc1cc(-c2cn(C3CCc4ccccc4N(CC(F)(F)F)C3=O)nn2)ccc1-n1ccc(C)n1 (stereo not drawn)
enzyme activity | inhibitor | – | 23.5 nM | remaining activity | 100% | Cc1ccc(C(=O)Nc2ccc(CN3CCN(C)CC3)c(C(F)(F)F)c2)cc1C#Cc1cnc2cccnn12
enzyme activity | inhibitor | radiometric | 1 µM | remaining activity | 56% | Cc1cnc(NC2CCOCC2)nc1-n1cnc(C(=O)NC(CN)c2cc(F)cc(Cl)c2)c1 (stereo not drawn)
cell-free assay | – | – | 10 µM | remaining signal | 101% | Cc1ccc(NC(=O)c2ccc(C)c(C(F)(F)F)c2)cc1C#Cc1nn(C2CCC(O)CC2)c2ncnc(N)c12 (stereo not drawn)
cell-free assay | – | competition with immobilised ligand | 1 µM | remaining binding | 96% | COc1ccc2c(O[C@@H]3C[C@H]4C(=O)N[C@]5(C(=O)O)CC5/C=C\CCCCC[C@H](NC(=O)OC5CCCC5)C(=O)N4C3)cc(-c3csc(NC(=O)C(C)C)n3)nc2c1C (stereo partly drawn)
enzyme activity | inhibitor | – | 1 µM | remaining activity | 89% | COc1cc(Cl)c(C(=O)N[C@@H](CN[C@H]2CC[C@@H](N)CC2)Cc2ccc(C#N)cc2)cc1-c1ccc(CN[C@H](C)c2ccc(C)cc2)o1
